The results in this text go back to ChEMBL document CHEMBL1154677, “Microtubule-stabilizing activity of zampanolide, a potent macrolide isolated from the Tongan marine sponge Cacospongia mycofijiensis” (J Med Chem, 2009).

pIC50: −log10 of the molar value. Calls of active or inactive are those of the source. The calls are words filed in the database; no cut-off is given here.

As a reminder, the pIC50 is the IC50 on a negative log10 scale, so that one unit is a factor of ten.

Assay [1] deals with HL-60. The assay is described as follows: Cytotoxicity against human HL60 cells after 48 hrs by MTT assay. Format: functional, cell-based. Particulars: HL-60, 48 h. In a few lines: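 HL-60 in RPMI-1640 with 10% fetal calf serum plus penicillin-streptomycin. 48 h drug exposure, growth by MTT dye reduction, IC50 from dose-response curves; n = 5 preparations.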
For orientation: Tetrazolium dyes change colour on reduction, which living cells bring about.

Assay [2] has as its system 1A9. The assay is described as follows: Cytotoxicity against human 1A9 cells after 72 hrs by MTT assay. Format: functional, cell-based. Particulars: 1A9, 72 h. A digest of the protocol:
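1A9 ovarian carcinoma in RPMI-1640 with 10% fetal calf serum, penicillin-streptomycin and 0.25 units/mL insulin. 72 h exposure, MTT dye reduction, IC50 from dose-response curves; n = 6 preparations.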

For assay [3], the system named is HL-60. The assay is described as follows: Cytotoxicity against human HL60 cells at 2 nM after 24 hrs by Trypan blue exclusion test. The assay is classed as functional, cell-based. In a few lines: (§1)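 HL-60 cells exposed to drug, then viability counted by Trypan blue dye exclusion at 24 h and 48 h; n = 2 preparations.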
The subject of assay [4] is HL-60. The assay is described as follows: Cytotoxicity against human HL60 cells assessed as cell death at 10 nM after 48 hrs by Trypan blue exclusion test. The assay is classed as functional, cell-based. In a few lines: as §1
The subject of assay [5] is HL-60. The experiment in a line: Cytotoxicity against human HL60 cells assessed as increase in cell diameter after 48 hrs by Giemsa staining. The assay is classed as functional, cell-based. In a few lines: (§2)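 HL-60 cells given 2-8 nM for 48 h, cytospun onto slides, air-dried, fixed in 100% methanol, Giemsa-stained. Cell diameter measured and compared with untreated cells.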

Assay [6] relates to HL-60. The experiment in a line: Cytotoxicity against human HL60 cells assessed as increase in cell diameter at 8 nM after 48 hrs by Giemsa staining. The assay is classed as functional. In a few lines:
as §2

Assay [7] deals with HL-60. The experiment in a line: Cell cycle arrest in human HL60 cells assessed as accumulation in G2/M phase at 2 to 10 nM after 16 hrs by flow cytometry. The assay is classed as functional, cell-based. In a few lines:
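HL-60 cells in RPMI-1640 with 10% fetal calf serum, exposed 16 h over 2-10 nM. Propidium iodide stain, DNA content by flow cytometry, G2/M and subdiploid fractions scored.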
Background: Flow cytometry measures light scatter and fluorescence of single cells or particles in a stream.

Assay [8] deals with 1A9. The experiment in a line: Cytotoxicity against human 1A9 cells assessed as interphase cells with microtubule bundles at 5 nM after 12 hrs by immunocytochemistry. The assay is classed as functional. In a few lines: (§3)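 1A9 cells on glass coverslips attached 24 h, then dosed at 0-20 nM for 12 h. Fixed in ice-cold methanol/acetone 1:1, blocked with 5% BSA in PBST, stained with anti-α-tubulin and Alexa 488 secondary plus DAPI, viewed by confocal microscopy. Percent of interphase cells with bundles and mitotic cells with multiple asters scored; n = 3 preparations.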

Assay [9] relates to 1A9. The experiment in a line: Cytotoxicity against human 1A9 cells assessed as interphase cells with microtubule bundles at 8 nM after 12 hrs by immunocytochemistry. The assay is classed as functional. In a few lines:
as §3

For assay [10], the system named is 1A9. The experiment in a line: Cytotoxicity against human 1A9 cells assessed as interphase cells with microtubule bundles at 10 nM after 12 hrs by immunocytochemistry. Format: functional. A digest of the protocol:
as §3

Assay [11] relates to 1A9. The assay is described as follows: Cytotoxicity against human 1A9 cells assessed as interphase cells with microtubule bundles at 20 nM after 12 hrs by immunocytochemistry. The assay is classed as functional. A digest of the protocol: as §3
For assay [12], the system named is 1A9. The assay is described as follows: Cytotoxicity against human 1A9 cells assessed as mitotic cells with multiple asters at 5 nM after 12 hrs by immunocytochemistry. Format: functional. A digest of the protocol: as §3
The subject of assay [13] is 1A9. The assay is described as follows: Cytotoxicity against human 1A9 cells assessed as mitotic cells with multiple asters at 8 nM after 12 hrs by immunocytochemistry. Format: functional. In a few lines: as §3
For assay [14], the system named is 1A9. The experiment in a line: Cytotoxicity against human 1A9 cells assessed as mitotic cells with multiple asters at 10 nM after 12 hrs by immunocytochemistry. Format: functional. In a few lines:
as §3

For assay [15], the system named is 1A9. The experiment in a line: Cytotoxicity against human 1A9 cells assessed as mitotic cells with multiple asters at 20 nM after 12 hrs by immunocytochemistry. The assay is classed as functional. In a few lines:
as §3

The target in assay [16] is T1, Tubulin (Homo sapiens) (UniProt P68371+Q9H4B7+P0DPH7+P68366+Q13509+Q71U36+P04350+Q3ZCM7+P07437+P68363+Q9BQE3+Q6PEY2+Q13885+Q9BVA1+Q9BUF5). The assay is described as follows: Induction of tubulin polymerization in human 1A9 cells after 16 hrs by Western blotting. Format: cell-based. A digest of the protocol:
(§4)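 1A9 cells dosed for 16 h. Lysates split into soluble and particulate fractions at 14000g for 10 min, electrophoresed and immunoblotted for α-tubulin with Cy5 secondary. Percent polymerized = pellet band density / (soluble + pellet) by densitometry; four independent experiments.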

For assay [17], the target named is T1, Tubulin (Homo sapiens). The experiment in a line: Induction of tubulin polymerization in human 1A9 cells at 100 nM after 16 hrs by Western blotting. Format: cell-based. In a few lines:
as §4
Background: In western blotting, separated proteins are transferred to a membrane and probed.

The species entered for the next assay is Bos taurus. The assay is described as follows: Induction of bovine tubulin polymerization at 10 uM after 1hr in presence of 1 mM GTP. A digest of the protocol: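 Purified bovine brain tubulin, 2 μM, in 80 mM PIPES, 0.5 mM EGTA, 2 mM MgCl2, 1 mM GTP, pH 6.9, no MAPs. Reaction started by adding drug at 10 μM, 37 °C; ethanol 1% final in controls. A340 read every 30 s for 1 h; three experiments.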

Assay [18] concerns A2780. The assay is described as follows: Selectivity ratio of IC50 for p-glycoprotein overexpressing human A2780AD cells to IC50 for human A2780 cells. Format: functional. A digest of the protocol: (§5)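 A2780 parental and P-gp-overexpressing A2780AD ovarian cells in RPMI-1640 with 10% fetal calf serum and 0.25 units/mL insulin.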
In assay [19] the test system is A2780. The experiment in a line: Cytotoxicity against human A2780 cells by MTT cell proliferation assay. Format: functional, cell-based.
Assay [20] in a line: Cytotoxicity against p-glycoprotein overexpressing human A2780AD cells by MTT cell proliferation assay. Format: functional, cell-based. Particulars: A2780 ADR. In a few lines:
as §5

Regarding `C=C1C[C@@H]2C/C=C/C(=O)C/C(C)=C\C=C\C(=O)O[C@H]([C@H](O)NC(=O)/C=C\C=C\C)C/C(C)=C/[C@H](C1)O2` [ZAMPANOLIDE], the pIC50 was 8.37 in the assay with HL-60 [1], 7.84 in the assay on 1A9 [2], 8.15 in the assay with A2780 [19] and 8.12 in [20]. The result in the assay with HL-60 [3], in the assay with HL-60 [4], with HL-60 [7], on Tubulin (Homo sapiens) [17] and in the assay filed under Bos taurus was Active. Besides, the Activity entry in the assay on HL-60 [5] was “Dose-dependent effect”; in the assay with HL-60 [6] it was 28.7 micrometer; in the assay on 1A9 [8] it was 9.6%; in the assay on 1A9 [9], 28.6%; with 1A9 [10], 55%; in the assay with 1A9 [11] it was 74.3%. Also, the Activity is 4.3% in the assay with 1A9 [12]; 21.6% in the assay with 1A9 [13]; 51.4% with 1A9 [14]; 57.3% in the assay with 1A9 [15]; “Dose-dependent effect” on Tubulin (Homo sapiens) [16]. The “Ratio IC50” value with A2780 [18] amounted to 1.4.

In the case of `CC(=O)O[C@H]1C(=O)[C@@]2(C)[C@H]([C@H](OC(=O)c3ccccc3)[C@]3(O)C[C@H](OC(=O)[C@H](O)[C@@H](NC(=O)c4ccccc4)c4ccccc4)C(C)=C1C3(C)C)[C@]1(OC(C)=O)CO[C@@H]1C[C@@H]2O` [PACLITAXEL], the Activity turned out to be 13.7% in the assay with 1A9 [8]; 76.5% with 1A9 [10]; 81.9% in the assay on 1A9 [11]; 6.6% in the assay on 1A9 [12]; 43.3% with 1A9 [14]; 52.2% in the assay on 1A9 [15]. Moreover, the pIC50 in [20] was 6.38.
